Measurements: ChEMBL document CHEMBL4385611, “Difluoromethylene at the γ-Lactam α-Position Improves 11-Deoxy-8-aza-PGE1 Series EP4 Receptor Binding and Activity: 11-Deoxy-10,10-difluoro-8-aza-PGE1 Analog (KMN-159) as a Potent EP4 Agonist” (J Med Chem, 2019)
Values after ≈ are worked out from the molar mass of the structure shown.

Legend:
[1] = Genotoxicity in Salmonella typhimurium TA98 at 0.6 to 100 uM after 96 hrs by photometry analysis; assay type: toxicity; details: salmonella enterica subsp. enterica serovar typhimurium
[2] = Efflux ratio of apparent permeability from basolateral to apical side over apical to basolateral side in human Caco2 cells at 5 uM after 120 mins by LC-MS/MS analysis; assay type: ADME, cell-based; details: Caco-2
[3] = Mutagenicity in Salmonella typhimurium TA1537 after 96 hrs in absence of rat liver S9 fraction by Ames test; assay type: toxicity; details: salmonella enterica subsp. enterica serovar typhimurium, s9, 96 h
[4] = molecular target: Prostaglandin E2 receptor EP2 subtype (Homo sapiens, UniProt P43116); test: Agonist activity at human EP2 receptor expressed in HEK293T/17 cells assessed as increase in GalphaS-mediated CREB activation measured after 6 to 24 hrs by SEAP reporter gene-based chemiluminescence assay; assay type: functional, cell-based
[5] = test system: CHO-K1; test: Clastogenic activity in CHOK1 cells after 4 hrs in presence of S9 fraction by micronucleus assay; assay type: toxicity, cell-based, Cricetulus griseus; details: chinese hamster, s9, 4 h
[6] = species on record: Homo sapiens; test: Selectivity ratio of Ki for displacement of [3H]PGE2 from human recombinant EP2 receptor expressed in HEK293 cell membranes to Ki for displacement of [3H]PGE2 from human recombinant EP4 receptor expressed in HEK293 cell membranes
[7] = Mutagenicity in Salmonella typhimurium TA1535 after 96 hrs in presence of rat liver S9 fraction by Ames test; assay type: toxicity, subcellular; details: salmonella enterica subsp. enterica serovar typhimurium, s9, 96 h
[8] = Half-life in human blood at 1 uM by HPLC-MS/MS analysis; assay type: ADME, tissue-based
[9] = test system: CHO-K1; test: Clastogenic activity in CHOK1 cells after 4 hrs in absence of S9 fraction by micronucleus assay; assay type: toxicity, cell-based, Cricetulus griseus; details: chinese hamster, cho-k1, 4 h
[10] = Apparent permeability across basolateral to apical side in human Caco2 cells assessed as drug recovery at 5 uM after 120 mins by LC-MS/MS analysis; assay type: ADME, cell-based; details: Caco-2, read-out: Drug recovery
[11] = molecular target: Cytochrome P450 2D6 (Homo sapiens, UniProt P10635); test: Inhibition of CYP2D6 in human liver microsomes using dextromethorphan as substrate at 10 uM after 10 mins by HPLC-MS/MS analysis; assay type: ADME
[12] = Aqueous solubility of the compound in pH 7.4 phosphate-buffered saline at 200 uM after 24 hrs by shake-flask method; assay type: physicochemical
[13] = molecular target: Prostaglandin E2 receptor EP4 subtype (Homo sapiens, UniProt P35408); test: Displacement of [3H]PGE2 from human recombinant EP4 receptor expressed in HEK293 cell membranes after 120 mins by liquid scintillation counting method
[14] = Genotoxicity in Salmonella typhimurium TA1537 at 0.6 to 100 uM after 96 hrs by photometry analysis; assay type: toxicity; details: salmonella enterica subsp. enterica serovar typhimurium
[15] = Mutagenicity in Salmonella typhimurium TA100 after 96 hrs in absence of rat liver S9 fraction by Ames test; assay type: toxicity; details: salmonella enterica subsp. enterica serovar typhimurium, s9, 96 h
[16] = Chemical stability in PBS buffer at pH 7.4 assessed as compound recovery at 4 degC; assay type: physicochemical
Procedure, shortened: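 Compound solution in PBS, pH 7.4, held at 4 °C, tested as plain aqueous solution and after autoclaving. A separate sample was exposed to Co-60 gamma irradiation. Read-out is percent of compound recovered.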

[17] = Apparent permeability across basolateral to apical side in MDCK-MDR1 cells assessed as drug recovery; assay type: ADME, cell-based, Canis lupus familiaris; details: dog, read-out: Drug recovery
[18] = molecular target: Cytochrome P450 3A (Homo sapiens, UniProt P08684+P20815+Q9HB55+P24462); test: Inhibition of CYP3A in human liver microsomes using testosterone as substrate at 10 uM after 10 mins by HPLC-MS/MS analysis; assay type: ADME
[19] = Mutagenicity in Salmonella typhimurium TA1535 after 96 hrs in absence of rat liver S9 fraction by Ames test; assay type: toxicity; details: salmonella enterica subsp. enterica serovar typhimurium, s9, 96 h
[20] = molecular target: T1, Cytochrome P450 2C8 (Homo sapiens, UniProt P10632); test: Inhibition of CYP2C8 in human liver microsomes using paclitaxel as substrate at 10 uM after 10 mins by HPLC-MS/MS analysis; assay type: ADME
T1 sequence (P10632 whole entry): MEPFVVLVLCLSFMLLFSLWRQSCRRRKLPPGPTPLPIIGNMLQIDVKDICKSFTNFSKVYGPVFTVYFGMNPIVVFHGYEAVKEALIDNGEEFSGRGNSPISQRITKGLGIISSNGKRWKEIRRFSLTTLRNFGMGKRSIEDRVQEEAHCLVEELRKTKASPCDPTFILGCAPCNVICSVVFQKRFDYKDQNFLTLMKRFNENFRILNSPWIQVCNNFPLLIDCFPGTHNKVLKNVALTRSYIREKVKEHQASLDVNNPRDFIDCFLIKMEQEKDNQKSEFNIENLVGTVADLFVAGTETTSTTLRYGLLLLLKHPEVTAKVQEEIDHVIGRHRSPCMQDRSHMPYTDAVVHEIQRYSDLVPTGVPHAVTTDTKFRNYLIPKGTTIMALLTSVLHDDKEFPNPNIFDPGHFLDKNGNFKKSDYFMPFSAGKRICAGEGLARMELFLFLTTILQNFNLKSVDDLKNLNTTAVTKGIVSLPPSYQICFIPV

[21] = molecular target: Cytochrome P450 2C19 (Homo sapiens, UniProt P33261); test: Inhibition of CYP2C19 in human liver microsomes using omeprazole as substrate at 10 uM after 10 mins by HPLC-MS/MS analysis; assay type: ADME
[22] = Apparent permeability across basolateral to apical side in human Caco2 cells at 5 uM after 120 mins by LC-MS/MS analysis; assay type: ADME, cell-based; details: Caco-2
[23] = Half-life in human hepatocytes at 0.1 uM by HPLC-MS/MS analysis; assay type: ADME, cell-based, Hepatocyte
[24] = Apparent permeability across apical to basolateral side in human Caco2 cells at 5 uM after 120 mins by LC-MS/MS analysis; assay type: ADME, cell-based; details: Caco-2
[25] = molecular target: T2, Cytochrome P450 2B6 (Homo sapiens, UniProt P20813); test: Inhibition of CYP2B6 in human liver microsomes using bupropion as substrate at 10 uM after 10 mins by HPLC-MS/MS analysis; assay type: ADME
T2 sequence (P20813 whole entry): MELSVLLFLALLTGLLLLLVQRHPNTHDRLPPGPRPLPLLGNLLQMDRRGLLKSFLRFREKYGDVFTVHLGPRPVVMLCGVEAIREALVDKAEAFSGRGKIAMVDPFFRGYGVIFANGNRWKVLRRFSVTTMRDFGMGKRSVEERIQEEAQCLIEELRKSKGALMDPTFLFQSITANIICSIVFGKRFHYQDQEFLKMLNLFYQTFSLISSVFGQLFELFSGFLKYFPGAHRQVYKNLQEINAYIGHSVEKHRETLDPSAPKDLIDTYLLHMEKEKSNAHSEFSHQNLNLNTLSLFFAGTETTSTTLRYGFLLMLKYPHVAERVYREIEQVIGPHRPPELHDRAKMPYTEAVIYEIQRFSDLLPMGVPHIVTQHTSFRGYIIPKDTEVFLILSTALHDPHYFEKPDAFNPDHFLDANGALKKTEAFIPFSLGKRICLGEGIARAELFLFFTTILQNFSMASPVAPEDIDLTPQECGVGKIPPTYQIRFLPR

[26] = Half-life in human liver microsomes at 0.1 uM by HPLC-MS/MS analysis; assay type: ADME, Microsome

Sequence of Prostaglandin E2 receptor EP2 subtype (P43116 whole entry): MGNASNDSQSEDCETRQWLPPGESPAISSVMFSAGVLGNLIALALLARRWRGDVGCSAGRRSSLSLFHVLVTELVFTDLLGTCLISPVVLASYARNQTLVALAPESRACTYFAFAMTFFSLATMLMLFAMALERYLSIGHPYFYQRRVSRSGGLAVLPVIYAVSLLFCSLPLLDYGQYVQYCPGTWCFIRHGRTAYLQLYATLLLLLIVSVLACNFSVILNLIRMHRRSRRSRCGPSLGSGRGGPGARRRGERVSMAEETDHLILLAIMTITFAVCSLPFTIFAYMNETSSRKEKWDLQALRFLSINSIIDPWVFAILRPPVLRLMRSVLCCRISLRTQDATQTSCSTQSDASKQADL
Sequence of Cytochrome P450 2D6 (P10635 whole entry): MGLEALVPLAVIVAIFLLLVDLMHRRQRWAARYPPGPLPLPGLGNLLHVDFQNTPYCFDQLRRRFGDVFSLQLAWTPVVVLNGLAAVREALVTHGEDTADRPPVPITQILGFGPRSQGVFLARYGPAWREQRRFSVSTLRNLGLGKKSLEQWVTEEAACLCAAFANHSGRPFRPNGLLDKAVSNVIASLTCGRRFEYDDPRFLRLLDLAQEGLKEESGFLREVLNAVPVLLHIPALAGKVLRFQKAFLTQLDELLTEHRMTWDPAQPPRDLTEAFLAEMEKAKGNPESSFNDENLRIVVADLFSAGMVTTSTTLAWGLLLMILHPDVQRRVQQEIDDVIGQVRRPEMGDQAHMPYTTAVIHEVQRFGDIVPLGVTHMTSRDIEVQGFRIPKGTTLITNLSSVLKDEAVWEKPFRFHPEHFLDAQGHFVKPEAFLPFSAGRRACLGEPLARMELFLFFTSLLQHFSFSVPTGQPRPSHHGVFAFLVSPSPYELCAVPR
Sequence of Cytochrome P450 2C19 (P33261 whole entry): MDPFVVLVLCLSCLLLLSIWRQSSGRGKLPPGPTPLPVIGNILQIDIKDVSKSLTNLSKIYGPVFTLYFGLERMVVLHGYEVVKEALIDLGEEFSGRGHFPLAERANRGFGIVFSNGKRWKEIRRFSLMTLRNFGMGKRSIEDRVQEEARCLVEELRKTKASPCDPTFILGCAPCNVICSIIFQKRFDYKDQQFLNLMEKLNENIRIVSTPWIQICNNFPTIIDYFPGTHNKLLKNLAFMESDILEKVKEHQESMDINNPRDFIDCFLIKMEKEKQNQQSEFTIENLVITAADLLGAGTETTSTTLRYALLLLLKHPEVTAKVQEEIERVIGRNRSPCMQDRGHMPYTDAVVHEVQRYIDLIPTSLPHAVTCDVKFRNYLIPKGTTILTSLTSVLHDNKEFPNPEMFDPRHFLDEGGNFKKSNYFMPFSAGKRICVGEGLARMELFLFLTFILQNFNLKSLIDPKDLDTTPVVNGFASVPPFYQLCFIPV
Sequence of Prostaglandin E2 receptor EP4 subtype (P35408 whole entry): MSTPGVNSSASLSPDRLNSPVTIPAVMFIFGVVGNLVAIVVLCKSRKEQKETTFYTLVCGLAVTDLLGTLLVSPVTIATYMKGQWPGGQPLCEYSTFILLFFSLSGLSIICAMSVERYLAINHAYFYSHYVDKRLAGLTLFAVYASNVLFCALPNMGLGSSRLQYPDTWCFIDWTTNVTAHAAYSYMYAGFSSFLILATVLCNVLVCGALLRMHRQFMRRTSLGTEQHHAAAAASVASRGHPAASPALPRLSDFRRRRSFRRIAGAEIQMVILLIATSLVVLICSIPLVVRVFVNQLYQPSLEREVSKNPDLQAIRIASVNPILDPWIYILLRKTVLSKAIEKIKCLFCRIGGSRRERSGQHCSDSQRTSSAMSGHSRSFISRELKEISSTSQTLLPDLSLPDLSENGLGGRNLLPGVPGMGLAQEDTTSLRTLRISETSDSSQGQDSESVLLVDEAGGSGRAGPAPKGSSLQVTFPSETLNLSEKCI

SMILES | Activity [1] | efflux ratio at 2 h, 5 µM [2] | Activity [3] | EC50 [4] | Activity [5] | Ratio Ki [6] | Activity [7] | half-life at 1 µM [8] | Activity [9] | recovery at 2 h, 5 µM [10] | inhibition (INH) [11] | solubility thermodynamic at 24 h, 200 µM [12] | Ki [13] | Activity [14] | Activity [15] | inhibition (INH) [18] | Activity [19] | inhibition (INH) [20] | inhibition (INH) [21] | Papp B→A at 2 h, 5 µM [22] | other results
CCC#CC[C@H](C)[C@H](O)/C=C/[C@H]1CC(F)(F)C(=O)N1CCCCCCC(=O)O | Non-Toxic | 1.5 | Non-Toxic | 7360 nM | Non-Toxic | > 5000 | Non-Toxic | > 2 h | Non-Toxic | 93% | Not Active | 197 µM (≈ 78.7 µg/mL) | 0.378 nM | Non-Toxic | Non-Toxic | Not Active | Non-Toxic | Not Active | Not Active | 14.5 ×10⁻⁶ cm/s | Drug recovery [16]: 100%; recovery [17]: 93%; half-life at 0.1 µM [23]: > 2 h; Papp A→B at 2 h, 5 µM [24]: 9.93 ×10⁻⁶ cm/s; inhibition (INH) [25]: Not Active; half-life at 0.1 µM [26]: > 1 h
CCC#CC[C@H](C)[C@H](O)/C=C/[C@H]1CCC(=O)N1CCCCCCC(=O)O | Non-Toxic | 1.6 | Non-Toxic | > 10000 nM | Non-Toxic | > 5000 | Non-Toxic | > 2 h | Non-Toxic | 97% | Not Active | 192 µM (≈ 69.9 µg/mL) | 2.35 nM | Non-Toxic | Non-Toxic | Not Active | Non-Toxic | Not Active | Not Active | 10.1 ×10⁻⁶ cm/s | half-life at 0.1 µM [23]: > 2 h; Papp A→B at 2 h, 5 µM [24]: 6.38 ×10⁻⁶ cm/s; inhibition (INH) [25]: Not Active; half-life at 0.1 µM [26]: > 1 h
